For assay [1], the system named is Meriones unguiculatus. Description: Brain penetration in gerbils assessed as inhibition of GR-73632-induced foot tapping at 1 mg/kg, iv. The assay is classed as functional. Put shortly:
(§1)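 Gerbils receive the test compound by iv injection. Hindlimb thumping (foot tapping) is then elicited by central administration of an NK1 agonist. Inhibition of the thumping is scored as % inhibition at 0 h after 1 mg/kg iv, or at 24 h after 3 mg/kg. Dose titrations at 0 and 24 h give an ID50.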

Assay [2] concerns the target T1, Substance-P receptor (Homo sapiens, UniProt P25103). Put plainly: Displacement of [125I]L-703606 from human NK1 expressed in CHO cells in presence of 50% human serum. The class given is cell-based.
Assay [3] deals with T1, Substance-P receptor. Description: Displacement of [125I]L-703606 from human NK1 expressed in CHO cells. The assay is classed as cell-based. A general note: In a radioligand displacement assay an active substance lowers the binding of a labelled ligand.
Assay [4] deals with Meriones unguiculatus. Put plainly: Brain penetration in gerbils assessed as inhibition of GR-73632-induced foot tapping at 3 mg/kg, iv after 24 hrs. The class given is functional. The method in brief:
as §1

For assay [5], the target named is T1, Substance-P receptor. Description: Displacement of [125I]L-703606 from human NK1 expressed in CHO cells at 0.1 uM. The assay is classed as cell-based.
Assay [6] has as its target T1, Substance-P receptor. Put plainly: Displacement of [125I]L-703606 from human NK1 expressed in CHO cells in presence of 50% human serum at 0.1 uM. The class given is cell-based.
Assay [7] is filed under the species Meriones unguiculatus. Description: Brain penetration in gerbils assessed as inhibition of GR-73632-induced foot tapping. The assay is classed as functional. The following applies: read-out: ID50 (the source's name). The method in brief: as §1

pIC50: −log10 of the molar value. Activity calls are given as the source filed them. The rule behind the calls is not given here.

T1 sequence (P25103 whole entry): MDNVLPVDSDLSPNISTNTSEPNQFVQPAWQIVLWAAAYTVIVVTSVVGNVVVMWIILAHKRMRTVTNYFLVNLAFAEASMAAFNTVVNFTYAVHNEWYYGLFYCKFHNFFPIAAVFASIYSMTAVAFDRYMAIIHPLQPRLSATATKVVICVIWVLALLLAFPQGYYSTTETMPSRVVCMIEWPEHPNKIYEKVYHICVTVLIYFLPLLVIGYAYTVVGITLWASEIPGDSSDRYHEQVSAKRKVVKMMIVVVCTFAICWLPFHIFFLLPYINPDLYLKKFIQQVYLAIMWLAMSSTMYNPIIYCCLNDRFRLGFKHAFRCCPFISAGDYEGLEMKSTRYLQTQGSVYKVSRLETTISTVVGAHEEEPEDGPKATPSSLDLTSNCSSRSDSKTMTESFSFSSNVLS

As a reminder, the pIC50 is the negative decadic logarithm of the IC50, by convention in mol/L. For the compound `C[C@@H](O[C@@H]1[C@@H](c2ccc(F)cc2)CN2C(=O)OC[C@H]12)c1cc(C(F)(F)F)cc(C(F)(F)F)c1`, the result in assay [1] and in assay [2] was inactive. The compound further had a pIC50 in assay [3] of 9.00.
One may read the inhibition in vivo as how much of the control response was suppressed. In the case of `C[C@@H](O[C@H]1CN(C(=O)OC(C)(C)C)[C@@H](CO)[C@@H]1c1ccc(F)cc1)c1cc(C(F)(F)F)cc(C(F)(F)F)c1`, the inhibition in vivo at 1 mg/kg in assay [1] was found to be 16%. In assay [4], the inhibition in vivo at 3 mg/kg is 0%. For the same compound, the pIC50 in assay [3] is 9.55.
Take `C[C@@H](O[C@H]1CN2C(=O)N(Cc3ccccc3)C[C@H]2[C@@H]1c1ccc(F)cc1)c1cc(C(F)(F)F)cc(C(F)(F)F)c1`: the result in assay [1] and in assay [2] was inactive. Moreover, in assay [3], the pIC50 was 8.57.
As to `C[C@H](O[C@H]1CN(C(=O)OC(C)(C)C)[C@@H](CO)[C@@H]1c1ccc(F)cc1)c1cc(C(F)(F)F)cc(C(F)(F)F)c1`, the Activity in assay [5] is 92%.
`C[C@H](O[C@@H]1[C@@H](c2ccccc2)CN(C(=O)OC(C)(C)C)[C@H]1CO)c1cc(C(F)(F)F)cc(C(F)(F)F)c1` gave an Activity in assay [5] of 26%.
In assay [3], `C[C@@H](O[C@@H]1[C@@H](c2ccc(F)cc2)CN(C(=O)OC(C)(C)C)[C@H]1CO)c1cc(C(F)(F)F)cc(C(F)(F)F)c1` gave a pIC50 of 8.92.
In the case of `C[C@@H](O[C@@H]1[C@@H](c2ccccc2)CN2C(=O)OC[C@H]12)c1cc(C(F)(F)F)cc(C(F)(F)F)c1`, the Activity in assay [6] came out at 31%. The outcome in assay [1] was inactive. In addition, the pIC50 in assay [3] is 8.82.
As for `C[C@@H](O[C@H]1CN2C(=O)N(C)C[C@H]2[C@@H]1c1ccc(F)cc1)c1cc(C(F)(F)F)cc(C(F)(F)F)c1`, in assay [1], the result was inactive. The Activity in assay [2] came out at 32 nM. Also, the negative-log IC50 (pIC50) in assay [3] was 9.06.
`C[C@H](O[C@@H]1[C@@H](c2ccc(F)cc2)CN(C(=O)OC(C)(C)C)[C@H]1CO)c1cc(C(F)(F)F)cc(C(F)(F)F)c1` showed an Activity in assay [5] of 41%.
On to `C[C@H](O[C@H]1[C@H](c2ccccc2)CN(C(=O)OC(C)(C)C)[C@H]1CO)c1cc(C(F)(F)F)cc(C(F)(F)F)c1`, for which, in assay [5], the Activity amounted to 13%.
Turning to `C[C@@H](O[C@H]1CN2C(=O)CC[C@H]2[C@@H]1c1ccc(F)cc1)c1cc(C(F)(F)F)cc(C(F)(F)F)c1`, the inhibition in vivo at 1 mg/kg in assay [1] came to 100%. Also, the ED50 in assay [7] came to 0.03 mg/kg. Also, the inhibition in vivo at 3 mg/kg in assay [4] was 100%. Moreover, the Activity in assay [2] was determined as 2.2 nM. This compound also showed a pIC50 in assay [3] of 10.22.
On to `C[C@@H](O[C@H]1CN2C(=O)OC[C@@H]2[C@@H]1c1ccccc1)c1cc(C(F)(F)F)cc(C(F)(F)F)c1`, for which the inhibition in vivo at 1 mg/kg in assay [1] came out at 2.5%. Moreover, the Activity in assay [2] was 37 nM. This compound also had a pIC50 in assay [3] of 9.57.
`C[C@H](O[C@H]1[C@H](c2ccc(F)cc2)CN(C(=O)OC(C)(C)C)[C@H]1CO)c1cc(C(F)(F)F)cc(C(F)(F)F)c1` came in with an Activity in assay [5] of 39%.
Same read-out and setting: under `C[C@H](O[C@H]1CN(C(=O)OC(C)(C)C)[C@@H](CO)[C@@H]1c1ccccc1)c1cc(C(F)(F)F)cc(C(F)(F)F)c1` stands 26%.
Take `C[C@@H](O[C@@H]1[C@@H](c2ccccc2)CN(C(=O)OC(C)(C)C)[C@H]1CO)c1cc(C(F)(F)F)cc(C(F)(F)F)c1`: in assay [3], the pIC50 was 8.44.
Turning to `C[C@@H](O[C@H]1CN2C(=O)OC[C@@H]2[C@@H]1c1ccc(F)cc1)c1cc(C(F)(F)F)cc(C(F)(F)F)c1`, the inhibition in vivo at 1 mg/kg in assay [1] was 49%. In addition, in assay [4], the inhibition in vivo at 3 mg/kg is 0%. For the same compound, the Activity in assay [2] worked out at 37 nM. Also, in assay [3], the pIC50 is 9.85.
With `C[C@@H](O[C@H]1[C@H](c2ccccc2)CN(C(=O)OC(C)(C)C)[C@H]1CO)c1cc(C(F)(F)F)cc(C(F)(F)F)c1`, in assay [3], the pIC50 is 8.11.
Take `C[C@@H](O[C@@H]1[C@@H](c2ccc(F)cc2)CN2C(=O)OC[C@@H]12)c1cc(C(F)(F)F)cc(C(F)(F)F)c1`: the result in assay [1] was inactive. The Activity in assay [2] came out at 57 nM. In assay [3], the pIC50 was 9.48.
As for `C[C@@H](O[C@H]1[C@H](c2ccc(F)cc2)CN(C(=O)OC(C)(C)C)[C@H]1CO)c1cc(C(F)(F)F)cc(C(F)(F)F)c1`, in assay [3], the pIC50 was 8.36.
Still for that read-out and setting: under `C[C@@H](O[C@H]1CN(C(=O)OC(C)(C)C)[C@@H](CO)[C@@H]1c1ccccc1)c1cc(C(F)(F)F)cc(C(F)(F)F)c1` stands 9.20.
With `C[C@@H](O[C@H]1CN2C(=O)NC[C@H]2[C@@H]1c1ccc(F)cc1)c1cc(C(F)(F)F)cc(C(F)(F)F)c1`, in assay [1], the inhibition in vivo at 1 mg/kg came out at 100%. The inhibition in vivo at 3 mg/kg in assay [4] was 8%. Besides, the Activity in assay [2] is 2 nM. Moreover, the pIC50 in assay [3] was 10.22.
Take `C[C@@H](O[C@@H]1[C@@H](c2ccccc2)CN2C(=O)OC[C@@H]12)c1cc(C(F)(F)F)cc(C(F)(F)F)c1`: the Activity in assay [6] was determined as 25%. Further, in assay [1], the outcome was inactive. In assay [3], this compound showed a pIC50 of 8.89.

For the origin of these results see ChEMBL document CHEMBL1142272, “Fused bicyclic pyrrolizinones as new scaffolds for human NK1 antagonists” (Bioorg Med Chem, 2008).
